The values below come from ChEMBL document CHEMBL3994613, “Diaryltriazenes as antibacterial agents against methicillin resistant Staphylococcus aureus (MRSA) and Mycobacterium smegmatis” (Eur J Med Chem, 2017).

≈ marks a conversion by molar mass, not a printed value. Where only a bound is given, the exact number is not on record here.

Data set [1] has as its system Mycolicibacterium smegmatis. Description: Antimycobacterial activity against Mycobacterium smegmatis MC2 155 after 94 to 98 hrs by microdilution method. The class given is functional. The note with it: str. MC2 155. The procedure, abridged:
(§1)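 Microdilution in TSB broth. Inoculum from colonies grown 96 h on TSA, final 1×10^5 CFU/mL, aerobic 94–98 h at 37 °C, growth read on a plate reader, at least duplicate.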
Background: In broth dilution the organism is exposed to a series of concentrations in liquid medium.

Data set [2] has as its system Mycolicibacterium smegmatis. As to the kind of experiment: Bactericidal activity against Mycobacterium smegmatis MC2 155 after 96 hrs by microdilution method. The note with it: str. MC2 155, 96 h. The class given is functional. In outline:
as §1

The test system of data set [3] is Staphylococcus aureus. Description: Antibacterial activity against methicillin-resistant Staphylococcus aureus USA300 after 18 to 20 hrs by microdilution method. The class given is functional. The procedure, abridged:
(§2)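 EUCAST broth microdilution in LB broth. Inoculum prepared by direct colony suspension from 20–24 h LB agar (E. coli DH10β) or 5% sheep blood BHI agar (MRSA USA300) growth. Final inoculum 2×10^4 CFU/mL, 18–20 h aerobic at 37 °C, growth read on a plate reader, at least duplicate.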

The subject of data set [4] is Staphylococcus aureus. As to the kind of experiment: Bactericidal activity against methicillin-resistant Staphylococcus aureus USA300 after 18 to 20 hrs by microdilution method. It is filed as functional. In outline: as §2
Data set [5] relates to Escherichia coli. As to the kind of experiment: Antibacterial activity against Escherichia coli DH10beta harboring pHuLUC3 after 18 to 20 hrs by microdilution method. The class given is functional. In outline: as §2
Data set [6] deals with Saccharomyces cerevisiae. Description: Antibacterial activity against Saccharomyces cerevisiae after 18 to 20 hrs by microdilution method. The procedure, abridged: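 Microdilution in YEP broth against wild-type yeast grown on YEP agar. Final inoculum 1×10^5 CFU/mL. Read after 18–20 h aerobic incubation at 30 °C on plate reader, at least one duplicate.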
The test system of data set [7] is Staphylococcus aureus. Description: Induction of membrane integrity impairment in Staphylococcus aureus USA300 assessed as cells with intact membrane at 2 ug/ml measured after 30 mins by Baclight assay relative to control. The class given is functional. The procedure, abridged: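 LIVE/DEAD BacLight fluorescence assay. Dye was then added and incubated 15 min in the dark at room temperature. Intact membrane % came from a live/dead (isopropanol-killed) standard curve, at least triplicate, mean±SD.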

The subject of data set [8] is Staphylococcus aureus. Description: Antibacterial activity against methicillin-resistant Staphylococcus aureus 1653 after 18 to 20 hrs by broth microdilution method. The class given is functional. The procedure, abridged:
(§3)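 EUCAST broth microdilution in LB broth. Inoculum from 20–24 h colonies on 5% sheep blood BHI agar, final 3×10^4 CFU/mL, 18–20 h aerobic at 37 °C, plate reader, at least duplicate.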

The subject of data set [9] is Staphylococcus aureus. Description: Bactericidal activity against methicillin-resistant Staphylococcus aureus 1653 after 18 to 20 hrs by broth microdilution method. It is filed as functional. The procedure, abridged:
as §3

Data set [10] deals with Streptococcus pneumoniae. As to the kind of experiment: Antibacterial activity against Streptococcus pneumoniae R6 after 18 to 20 hrs by broth microdilution method. The class given is functional. The procedure, abridged:
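Broth microdilution per EUCAST in BHI broth. Inoculum from colonies on BHI agar with 5% sheep blood, final 5×10^4 CFU/mL. Read after 18–20 h anaerobic incubation at 37 °C.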

Data set [11] has as its system Streptococcus pneumoniae. Description: Bactericidal activity against Streptococcus pneumoniae R6 after 18 to 20 hrs by broth microdilution method. The class given is functional.
Data set [12] relates to Bacillus subtilis. Description: Antibacterial activity against Bacillus subtilis ATCC 6051 after 18 to 20 hrs by broth microdilution method. It is filed as functional. The procedure, abridged:
(§4)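 Broth microdilution per EUCAST in LB broth. Inoculum from 20–24 h colonies by CLSI direct colony suspension (LB agar for E. coli), final 2×10^4 CFU/mL. Read after 18–20 h aerobic incubation at 37 °C on plate reader, at least one duplicate.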

Data set [13] relates to Bacillus subtilis. Description: Bactericidal activity against Bacillus subtilis ATCC 6051 after 18 to 20 hrs by broth microdilution method. It is filed as functional.
For data set [14], the system named is Enterococcus faecalis. Description: Antibacterial activity against vancomycin resistant Enterococcus faecalis 501 after 18 to 20 hrs by broth microdilution method. It is filed as functional. The procedure, abridged:
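EUCAST microdilution in BHI broth. Inoculum from 20–24 h colonies on 5% sheep blood BHI agar, final 3×10^4 CFU/mL, 18–20 h aerobic at 37 °C, plate reader, at least duplicate.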

For data set [15], the system named is Pseudomonas aeruginosa. As to the kind of experiment: Antibacterial activity against Pseudomonas aeruginosa PA0001 after 18 to 20 hrs by broth microdilution method. The class given is functional. The procedure, abridged:
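EUCAST broth microdilution in LB broth. Inoculum from 20–24 h LB agar colonies (CLSI direct colony suspension), final 3×10^4 CFU/mL. Aerobic incubation 18–20 h at 37 °C, plate-reader read-out, at least one duplicate.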

The subject of data set [16] is Klebsiella pneumoniae. As to the kind of experiment: Antibacterial activity against Klebsiella pneumoniae ATCC 13882 after 18 to 20 hrs by broth microdilution method. It is filed as functional. The procedure, abridged: (§5)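 Broth microdilution per EUCAST in TSB broth. Inoculum prepared by CLSI direct colony suspension from 20–24 h TSA colonies, final 3×10^4 CFU/mL. Aerobic incubation for 18–20 h at 37 °C, growth read on plate reader, at least one duplicate.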

The subject of data set [17] is Klebsiella pneumoniae. As to the kind of experiment: Antibacterial activity against Klebsiella pneumoniae ATCC 700603 after 18 to 20 hrs by broth microdilution method. The class given is functional. In outline: as §5
Data set [18] has as its system Acinetobacter baumannii. Description: Antibacterial activity against Acinetobacter baumannii ATCC 19606 after 18 to 20 hrs by broth microdilution method. The note with it: ATCC 19606 = CIP 70.34 = JCM 6841. The class given is functional. The procedure, abridged:
as §5

Data set [19] relates to Acinetobacter baumannii. Description: Antibacterial activity against Acinetobacter baumannii ATCC BAA-1605 after 18 to 20 hrs by broth microdilution method. It is filed as functional. In outline: as §5
Data set [20] can be described thus: Solubility of the compound in water. The class given is physicochemical. The note with it: buffer.
Data set [21] can be described thus: Stability of the compound in water. The class given is physicochemical. The note with it: buffer.
Data set [22] in a line: Stability of the compound in organic solvent. The class given is physicochemical.
Data set [23] is described as follows: Stability of the compound in solid state. It is filed as physicochemical.
Data set [24] relates to Escherichia coli. As to the kind of experiment: Antibacterial activity against Escherichia coli D22 after 18 to 20 hrs by microdilution method. It is filed as functional. The procedure, abridged:
as §4

Data set [25] relates to Escherichia coli. Description: Antibacterial activity against N43 CGSC 5583 knock out Escherichia coli after 18 to 20 hrs by microdilution method. The class given is functional. In outline:
as §4

Data set [26] concerns Escherichia coli. Description: Bactericidal activity against Escherichia coli DH10beta harboring pHuLUC3 after 18 to 20 hrs by microdilution method. The class given is functional. The procedure, abridged: as §2
The subject of data set [27] is Mycolicibacterium smegmatis. As to the kind of experiment: Antimycobacterial activity against Mycobacterium smegmatis MC2 155 after 3 days by broth macrodilution method. It is filed as functional. Particulars: str. MC2 155, 72 h.

Regarding `O=C(c1ccccc1F)N(/N=N/c1ccc([N+](=O)[O-])cc1C(F)(F)F)c1ccc([N+](=O)[O-])cc1C(F)(F)F`, the MIC in data set [1] was 16 µg/mL (≈ 29.3 µM); in data set [3] it was 0.25 µg/mL (≈ 0.458 µM); in [5] it was > 128 µg/mL; in data set [6], > 128 µg/mL; in data set [8], 0.5 µg/mL (≈ 0.917 µM); in data set [10], 0.5 µg/mL (≈ 0.917 µM). For the same compound, the MIC in data set [12] was 2 µg/mL (≈ 3.67 µM); in data set [14] it was > 128 µg/mL; in data set [15] it was > 128 µg/mL; in [16], > 128 µg/mL; in data set [17] it was > 128 µg/mL; in data set [18], > 128 µg/mL. Moreover, the MIC in data set [19], in [24] and in [25] was > 128 µg/mL in each case. Further, the MBC – broadly, the smallest concentration meeting the test's criterion for killing – in data set [2] is 128 µg/mL (≈ 235 µM); in data set [4], 0.5 µg/mL (≈ 0.917 µM); in data set [9], 4 µg/mL (≈ 7.34 µM); in data set [11] it was 1 µg/mL (≈ 1.83 µM); in data set [13] it was > 64 µg/mL. Also, the “Cells with intact membrane” value in data set [7] worked out at 103.8%. Further, the solubility result in data set [20] is “Soluble”. The Stability result in data set [21], in data set [22] and in data set [23] was “Stable” each time.
As for `O=C(c1ccncc1)N(/N=N/c1ccc([N+](=O)[O-])c(C(F)(F)F)c1)c1ccc([N+](=O)[O-])c(C(F)(F)F)c1`, the MIC in [1] is 64 µg/mL (≈ 121 µM); in data set [3], 2 µg/mL (≈ 3.79 µM); in data set [5], 32 µg/mL (≈ 60.6 µM); in data set [6], > 128 µg/mL. In addition, the MBC in data set [2] was > 128 µg/mL; in data set [4] it was 2 µg/mL (≈ 3.79 µM); in data set [26] it was 32 µg/mL (≈ 60.6 µM).
As to `CCOC(=O)/C=C/[N+](CC)(CC)CC.O=[N+]([O-])c1ccc(/N=N/[N-]c2ccc([N+](=O)[O-])cc2C(F)(F)F)c(C(F)(F)F)c1`, the solubility result in data set [20] was “Soluble”. For the same compound, the Stability result in data set [21], in data set [22] and in [23] was “Stable” each time.
In the case of `O=C(c1ccncc1)N(/N=N/c1ccc([N+](=O)[O-])cc1Cl)c1ccc([N+](=O)[O-])cc1Cl`, the MIC in data set [1] is 128 µg/mL (≈ 278 µM); in data set [3], 16 µg/mL (≈ 34.7 µM); in [5], 16 µg/mL (≈ 34.7 µM); in data set [6] it was > 128 µg/mL. The MBC in [2] is > 128 µg/mL; in [4] it was 16 µg/mL (≈ 34.7 µM); in data set [26], 16 µg/mL (≈ 34.7 µM).
As for `O=C(c1ccncc1)N(/N=N/c1ccc([N+](=O)[O-])cc1Br)c1ccc([N+](=O)[O-])cc1Br`, the MIC was 128 µg/mL (≈ 233 µM) in [1], 32 µg/mL (≈ 58.2 µM) in data set [3], 32 µg/mL (≈ 58.2 µM) in [5] and > 128 µg/mL in data set [6]. For the same compound, the figures for the MBC in data set [2], in data set [4] and in [26] were > 128 µg/mL, 32 µg/mL (≈ 58.2 µM) and 32 µg/mL (≈ 58.2 µM), respectively.
On to `CC[N+](/C=C/C(=O)OC)(CC)CC.O=[N+]([O-])c1ccc(/N=N/[N-]c2ccc([N+](=O)[O-])cc2C(F)(F)F)c(C(F)(F)F)c1`, for which, in data set [20], the solubility entry is reported as “Soluble”. Besides, the Stability result in data set [21], in [22] and in data set [23] was “Stable” in each case.
Regarding `CCN(CC)CC.O=[N+]([O-])c1ccc(/N=N/Nc2ccc([N+](=O)[O-])cc2C(F)(F)F)c(C(F)(F)F)c1`, in [20], the solubility entry was “Soluble”. In addition, the Stability result in [21], in data set [22] and in data set [23] was “Stable” in each case.
The compound `CC1(C)S[C@@H]2[C@H](NC(=O)[C@H](N)c3ccc(O)cc3)C(=O)N2[C@H]1C(=O)O` [AMOXICILLIN] came in with an MIC in data set [27] of 8 to 16 µg/mL (≈ 21.9 to 43.8 µM).
Same read-out and setting: the figure for `CC1(C)S[C@@H]2[C@H](NC(=O)[C@H](N)c3ccccc3)C(=O)N2[C@H]1C(=O)O` [AMPICILLIN] is 128 µg/mL (≈ 366 µM); for `CC1(C)S[C@@H]2[C@H](NC(=O)C(C(=O)O)c3ccccc3)C(=O)N2[C@H]1C(=O)O` (stereo partly drawn) [CARBENICILLIN] it is 512 µg/mL (≈ 1350 µM); for `CO[C@@]1(NC(=O)Cc2cccs2)C(=O)N2C(C(=O)O)=C(COC(N)=O)CS[C@@H]21` [CEFOXITIN] it is 2 to 4 µg/mL (≈ 4.68 to 9.36 µM).
Still for that read-out and setting: the figure for `CO/N=C(\C(=O)N[C@@H]1C(=O)N2C(C(=O)O)=C(CSc3nc(=O)c(O)nn3C)CS[C@H]12)c1csc(N)n1` [CEFTRIAXONE] is 32 µg/mL (≈ 57.7 µM).
